According to ChEMBL document CHEMBL1240350, “In vitro activity of CEM-101 against Streptococcus pneumoniae and Streptococcus pyogenes with defined macrolide resistance mechanisms” (Antimicrob Agents Chemother, 2010):
Values after ≈ are worked out from the molar mass of the structure shown.

Columns and labels:
Streptococcus pneumoniae [1] = assay: Antibacterial activity against macrolide-susceptible Streptococcus pneumoniae 1077 after 49 passages following overnight incubation by agar dilution method; assay type: functional
Streptococcus pneumoniae [2] = assay: Antibacterial activity against macrolide-resistant Streptococcus pneumoniae 2686 harboring mutation in L4 ribosomal protein after 50 passages following overnight incubation by agar dilution method; assay type: functional
Streptococcus pyogenes [3] = assay: Antibacterial activity against macrolide-resistant Streptococcus pyogenes 2094 harboring erm(A) gene after 34 passages following overnight incubation by agar dilution method
Streptococcus pneumoniae [4] = assay: Antibacterial activity against macrolide-susceptible Streptococcus pneumoniae 1077 after 50 passages following overnight incubation by agar dilution method; assay type: functional
Streptococcus pneumoniae [5] = assay: Antibacterial activity against macrolide-resistant Streptococcus pneumoniae 3009 harboring mutation in 23S rRNA after 25 passages following overnight incubation by agar dilution method; assay type: functional
Streptococcus pneumoniae [6] = assay: Antibacterial activity against macrolide-resistant Streptococcus pneumoniae 1076 harboring erm(B) and mef(A) gene after 14 passages following overnight incubation by agar dilution method; assay type: functional
Streptococcus pyogenes [7] = assay: Antibacterial activity against macrolide-resistant Streptococcus pyogenes 2094 harboring erm(A) gene after 22 passages following overnight incubation by agar dilution method
Streptococcus pneumoniae [8] = assay: Antibacterial activity against macrolide-resistant Streptococcus pneumoniae 2686 harboring mutation in L4 ribosomal protein after 25 passages following overnight incubation by […]; assay type: functional
In short: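 S. pneumoniae parental strains were passaged daily in subinhibitory drug concentrations in cation-adjusted Mueller-Hinton broth with 5% lysed horse blood. Each passage was seeded from the tube 1 to 2 dilutions below the MIC whose turbidity matched the growth control. MICs of resistant clones were measured by CLSI macrodilution. Parent and clone identity was confirmed by PFGE of SmaI-digested DNA.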

Streptococcus pneumoniae [9] = assay: Antibacterial activity against macrolide-susceptible Streptococcus pneumoniae 1077 after 29 passages following overnight incubation by agar dilution method; assay type: functional
Streptococcus pyogenes [10] = assay: Antibacterial activity against macrolide-susceptible Streptococcus pyogenes 2132 after 28 passages following overnight incubation by agar dilution method
Streptococcus pyogenes [11] = assay: Antibacterial activity against macrolide-resistant Streptococcus pyogenes 2368 harboring erm(B) gene after 18 passages following overnight incubation by agar dilution method
Streptococcus pyogenes [12] = assay: Antibacterial activity against macrolide-resistant Streptococcus pyogenes 2094 harboring erm(A) gene after 43 passages following overnight incubation by agar dilution method
Streptococcus pneumoniae [13] = assay: Antibacterial activity against macrolide-susceptible Streptococcus pneumoniae 7127 harboring S20N mutation in L4 ribosomal protein and A105V mutation in L22 ribosomal protein after 16 passages following overnight incubation by agar dilution method; assay type: functional

With `CCC[C@@H]1C[C@@H](C(=O)N[C@@H]([C@H]2O[C@H](SC)[C@H](O)[C@@H](O)[C@H]2O)[C@H](C)Cl)N(C)C1` [CLINDAMYCIN] as the molecule, how does the MIC (Streptococcus pneumoniae [1]) read?
Its MIC is 4 mg/L (≈ 9.41 µM).

What about the MIC (Streptococcus pneumoniae [2]) of the same molecule?
Its MIC is 0.125 mg/L (≈ 0.294 µM).

And the MIC (Streptococcus pyogenes [3])?
The MIC was greater than 64 mg/L.

What does the source list for `CC[C@H]1OC(=O)[C@H](C)[C@@H](O[C@H]2C[C@@](C)(OC)[C@@H](O)[C@H](C)O2)[C@H](C)[C@@H](O[C@@H]2O[C@H](C)C[C@H](N(C)C)[C@H]2O)[C@](C)(OC)C[C@@H](C)C(=O)[C@H](C)[C@@H](O)[C@]1(C)O` [CLARITHROMYCIN]?
MIC (Streptococcus pneumoniae [4]): 0.008 mg/L (≈ 0.0107 µM); MIC (Streptococcus pneumoniae [5]): > 64 mg/L

How did the MIC (Streptococcus pneumoniae [6]) turn out when `CC[C@H]1OC(=O)[C@H](C)C(=O)[C@H](C)[C@@H](O[C@@H]2O[C@H](C)C[C@H](N(C)C)[C@H]2O)[C@](C)(OC)C[C@@H](C)C(=O)[C@H](C)[C@H]2N(CCCCn3cnc(-c4cccnc4)c3)C(=O)O[C@]12C` [TELITHROMYCIN] was run?
The MIC was greater than 64 mg/L.

And the MIC (Streptococcus pyogenes [7])?
Its MIC is 0.25 mg/L (≈ 0.308 µM).

What about the MIC (Streptococcus pneumoniae [8]) of the same molecule?
Its MIC is 0.5 mg/L (≈ 0.616 µM).

Which MIC (Streptococcus pneumoniae [9]) does the source give for `CC[C@H]1OC(=O)[C@H](C)[C@@H](O[C@H]2C[C@@](C)(OC)[C@@H](O)[C@H](C)O2)[C@H](C)[C@@H](O[C@@H]2O[C@H](C)C[C@H](N(C)C)[C@H]2O)[C@](C)(O)C[C@@H](C)CN(C)[C@H](C)[C@@H](O)[C@]1(C)O` [AZITHROMYCIN] here?
Its MIC is greater than 64 mg/L.

What about the MIC (Streptococcus pyogenes [10]) of the same molecule?
Its MIC is 1 mg/L (≈ 1.34 µM).

How did the MIC (Streptococcus pyogenes [11]) turn out when `CC[C@H]1OC(=O)[C@@](C)(F)C(=O)[C@H](C)[C@@H](O[C@@H]2O[C@H](C)C[C@H](N(C)C)[C@H]2O)[C@](C)(OC)C[C@@H](C)C(=O)[C@H](C)[C@H]2N(CCCCn3cc(-c4cccc(N)c4)nn3)C(=O)O[C@]12C` [SOLITHROMYCIN] was run?
The MIC was 8 mg/L (≈ 9.47 µM).

What about the MIC (Streptococcus pyogenes [12]) of the same molecule?
Its MIC is 0.25 mg/L (≈ 0.296 µM).

What about the MIC (Streptococcus pneumoniae [13]) of the same molecule?
The MIC was 0.125 mg/L (≈ 0.148 µM).
